Screens from PubChem.
Sampled rows, rich in hits. Any-hit rate of the full collection: about 4.8%.
CSC inhib = blocks cancer stem cells. 1.1% of 300,000 active. inhibition, % at 7.5 µM. cancer stem cell-like cells viability, luminescence; in the data active = inhibition above about 75%; tested in HMLE shEcad cells
SKKanGAS inh = SKKanGAS growth inhibition; S. pyogenes SKKanGAS, kanamycin growth, BacTiter-Glo, 6 h; inhibition, % at 7.5 µM; 1.3% of 300,000 active; AID 1662;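 active = mean replicate score, as percent of positive control median, at least 50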;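 note: strain carries kanamycin resistance gene driven by streptokinase promoter and grows in 40 µg/ml kanamycin; loss of luminescence reflects streptokinase promoter inhibition or plain growth inhibition; 0% = median of DMSO wells and 100% = positive control at its reference dose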
Beta cell apopt = blocks beta cell apoptosis; 0.8% of 300,000 active; INS-1E cytokine-induced death, ATP luminescence, 48 h; percent of positive-control rescue, neutral wells zero; protection from apoptosis, % (concentration not given with the values); AID 435005;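 active = Every replicate reaches about 75%, or at least half do and their mean reaches it too, limit read from the data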;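 note: 0% = cytokine-treated negative control wells and 100% = positive control rescue; higher means more ATP so stronger rescue from cytokine killing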
Mdm2-MdmX inh = human Mdm2/MdmX binding inhibition. O15151+Q00987. SaOS-2 split-luciferase Mdm2/MdmX complementation, luminescence. inhibition, % at 8 µM. 3% of 330,000 active. AID 485346;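 active = inhibition of at least 50% at 8 µM in the primary screen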
UPR XBP1 act = activators of adaptive arm of unfolded protein response (XBP1); CHO-XBP1 luciferase reporter, IRE1-XBP1 UPR activation, luminescence; percent of tunicamycin response, DMSO as zero; activation, % at 20 µM; 0.33% of 330,000 active;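 active = versus positive control, 20 µM dose yields 30% or more activation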;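 note: 100% = tunicamycin at 10 µg/mL and 0% = DMSO only wells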
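Signal: luciferase luminescence; Assay system: CHO-XBP1 luciferase reporter cells; Amount: one thousand reporter cells per well; Dosing: 20 µM single concentration, DMSO 1%; Benchmarks: high control tunicamycin 10 µg/mL final, low control DMSO vehicle only; Schedule: 6 h compound exposure at 37 °C, 5% CO2; Evaluation: percent activation relative to tunicamycin reference.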
UPR CHOP act = apoptotic UPR (CHOP) activation; CHO-CHOP luciferase reporter, luminescence; percent of tunicamycin response over DMSO baseline; activation, % at 10 µM; 0.34% of 330,000 active; AID 449763;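 active = at 10 µM dose, activation of 40% or more, normalized to positive control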;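 note: 100% = tunicamycin at 10 µg/mL and 0% = DMSO alone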
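System: CHO-CHOP luciferase reporter cell line | Buffer or medium: F12 medium containing 10% fetal bovine serum | Doses: One dose, 10 µM in 0.5% DMSO | Times: 6 h compound exposure at 37 °C after overnight seeding | Signal: Luciferase luminescence | Read-out: % activation vs tunicamycin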
Mdm2 MdmX conf = confirmation of human Mdm2/MdmX interaction inhibitors; Mdm2-MdmX binding, luminescent assay; shares compounds with Mdm2-MdmX inh; 55% of 10,000 active; inhibition, % at 8 µM; in the data active = inhibition above about 40%
Full FLuc ctr = counter-screen for Mdm2/MdmX inhibitors: full-length luciferase; shares compounds with Mdm2-MdmX inh; SaOS-2 full-length luciferase counterscreen, luminescence; inhibition, % at 8 µM; 77% of 6,200 active;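 active = mean inhibition at 8 µM reaching about 37%, which flags the compound as non-specific, limit read from the data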;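 note: p53-null SaOS-2 cells with luciferase driven by a doxycycline-inducible promoter; compound on cells about two nights before reading with doxycycline added after day one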
* = called active by the depositor; ? = inconclusive; . = not tested or not shown.

SMILES	CSC inhib	SKKanGAS inh	Beta cell apopt	Mdm2-MdmX inh	UPR XBP1 act	UPR CHOP act	Mdm2 MdmX conf	Full FLuc ctr
O=C(NCc1ccc2c(c1)OCO2)C(=O)NCC1OCCN1S(=O)(=O)c1ccccc1 (stereo unspecified)	-2	2	-7	-1	-6	3	.	.
C[C@@H]1[C@@H](Sc2ccccc2)CC(=O)O[C@@H]1c1ccc(-c2ccccc2)cc1	20	7	.	97*	-1	12	63*	51*
O=C(Nc1nccs1)c1cc2c(s1)-c1ccccc1OC2	6	39	.	-120	8	4	.	.
Cc1ccc(SCc2ccc(C(=O)N3CCCC3)cc2)cc1	13	14	1	-61	8	4	.	.
CN1C2CCC1/C(=C\c1ccccc1)C(=O)/C2=C\c1ccccc1	92*	12	-22	95*	2	19	57*	15
CCOc1ccc(OCC)c(NC(=O)c2nnn(CC(=O)Nc3cc(C)cc(C)c3)c2N)c1	19	19	10	58*	27	0	8	.
Clc1ccc(C2=Nn3c(nnc3-c3n[nH]c4c3CCC4)SC2)cc1Cl	32	36	-32	89*	8	3	69*	34
O=C(NNC(=O)C(c1ccccc1)c1ccccc1)c1ccccn1	27	11	70	66*	1	2	66*	42*
CN(C1CCCCC1)S(=O)(=O)c1cccc2nsnc12	-15	-4	-9	7	-5	1	.	.
COc1ccc(-c2noc(CNS(=O)(=O)c3ccc(NC(C)=O)cc3)n2)cc1	-3	9	-8	3	-3	-1	.	.
Cc1ccc(C(O)(C(=O)NNc2ccccn2)c2ccc(C)cc2)cc1	11	0	-2	-20	-4	0	.	.
COc1cc(/C=C/C(=O)N2CCN(C(=O)/C=C/c3cc(OC)c(OC)c(OC)c3)CC2)cc(OC)c1OC	-6	7	2	64*	5	5	13	.
O=C(CN(C(=O)c1ccc(Cl)cc1)C1CCCCC1)Nc1ccc(Cl)c([N+](=O)[O-])c1	31	14	34	65*	4	9	43*	72*
COc1cccc(CC2(CO)CCCN(Cc3[nH]c4ccc(C)cc4c3C)C2)c1 (stereo unspecified)	53	-1	-2	63*	-2	-1	20	.
O=C(CN(C(=O)CCC(=O)Nc1nccs1)c1ccccc1F)NCc1ccc(F)cc1	5	-3	1	-1	-2	4	.	.
Cc1ncc(CO)c2cc(C(=O)Nc3cccc(F)c3)c(=Nc3cccc(C(N)=O)c3)oc12	3	21	13	23	-2	3	.	.
CC(C)(C)c1csc(NC(=O)c2ccccc2O)n1	28	16	12	-31	-1	6	.	.
CC(C)(C)n1nc2c(c1NC(=O)c1cc(Cl)ccc1[N+](=O)[O-])CS(=O)(=O)C2	10	2	-9	-9	-2	-2	.	.
Cc1ccc(NC(=O)c2ccc(Nc3c([N+](=O)[O-])cc([N+](=O)[O-])cc3[N+](=O)[O-])cc2)cc1	41	23	67	79*	-5	-6	8	.
O=C(/C=C/c1ccccc1)NC(=S)Nc1ccc2c3c(cccc13)CC2	8	-3	13	59*	-6	-2	12	.
O=C(NC1CCCCC1)c1ccc(S(=O)(=O)c2ccccc2Cl)c([N+](=O)[O-])c1	10	-4	-4	77*	-3	3	66*	17
O=C(N/N=C/c1cc(Br)cc(Cl)c1O)c1ccc2c(c1)OCO2	59	89*	94*	50*	0	-3	59*	53*
COc1ccccc1C(=O)COC(=O)CSC(C)C(=O)Nc1cc(C)on1 (stereo unspecified)	-17	1	1	-4	-2	1	.	.
CC1CCCC(NC(=S)NC(=O)c2ccco2)C1C (stereo unspecified)	-5	.	-1	22	0	-1	.	.
COc1cc(NS(C)(=O)=O)ccc1Nc1c2ccccc2nc2ccccc12	102*	.	69	89*	2	0	73*	59*
SMILES	CSC inhib	SKKanGAS inh	Beta cell apopt	Mdm2-MdmX inh	UPR XBP1 act	UPR CHOP act	Mdm2 MdmX conf	Full FLuc ctr
CCc1ccccc1S(=O)(=O)c1c(C)cc(C)nc1Cl	-7	6	-5	-3	2	1	.	.
COc1cc(C(=O)OCc2cc(=O)oc3c(C)c(C)ccc23)ccc1OC(F)F	.	-7	7	60*	18	1	12	.
CC1CCCCN1CCNC(=O)C1CCCN(S(=O)(=O)c2cccc3nsnc23)C1 (stereo unspecified)	5	-7	-6	-8	-1	3	.	.
CC(C)N1CCc2c(sc(NC(=O)c3ccc([N+](=O)[O-])o3)c2C(N)=O)C1	-7	?	71	89*	-6	6	94*	19
COc1cc(C(=O)Nc2nc(-c3cccs3)cs2)cc(OC)c1OC	.	11	.	76*	3	8	28	.
COc1cc(NC(=O)CCc2nnc3ccc(N4CCC5(CC4)OCCO5)nn23)cc(OC)c1	6	-6	3	17	-5	2	.	.
CC(=O)c1cccc(NC(=O)CCC(=O)Oc2ccc(C)cc2)c1	-17	2	-8	17	-8	1	.	.
O=C(Nc1ccccc1)c1cc(S(=O)(=O)N2CCCCC2)ccc1N1CCOCC1	.	.	.	-7	-1	-2	.	.
Cn1ccnc1/C(=N\NC(=O)c1ccccc1)c1cccc([N+](=O)[O-])c1	-6	4	0	2	-2	-1	.	.
Cc1cc(Br)cc(/C=N/NC(=O)c2ccc3c(c2)OCO3)c1O	84*	84*	88*	68*	-1	0	67*	33
COc1ccc(CNC(=O)CCS(=O)(=O)c2ccc3c(c2)NC(=O)CS3)cc1	0	-1	-3	-15	-3	1	.	.
COc1ccc(S(=O)(=O)NCCOc2ccc(Cl)cc2)cc1	.	.	-2	-13	-1	4	.	.
COc1ccc(C2CC(c3cccc(Br)c3)=NN2c2ccc(S(N)(=O)=O)cc2)cc1 (stereo unspecified)	.	.	.	57*	3	4	-21	.
COc1cc(-c2nc3cc(C)ccn3c2NC2CCCCC2)ccc1-c1ccc(C(C)=O)cc1	22	23	2	43	4	4	.	.
